Active and inactive are the calls of the source. The rule behind the calls is not given here.
Tests used:
[1] = test system: HUVEC; test: Antiangiogenic activity against HUVEC assessed as inhibition of cell migration at 25 uM after 20 hrs by scratch assay; format: functional, cell-based; details: Homo sapiens
Method in brief: (§1)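 Confluent HUVEC monolayers were scratched with a pipette tip and washed twice with PBS. Compound was added in HUVEC medium, and cells were incubated at 37°C for 20 h. Images were taken at 0 h (right after compound addition) and at 20 h. Migration was compared with cells not given compound.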

[2] = test system: HUVEC; test: Antiangiogenic activity against HUVEC assessed as inhibition of cell migration at 10 uM after 20 hrs by scratch assay; format: functional, cell-based; details: Homo sapiens; method in brief: as §1
[3] = test system: HUVEC; test: Cytotoxicity against HUVEC assessed as cell viability at 10 uM after 6 hrs by crystal violet staining; format: cell-based; details: human
[4] = test system: HUVEC; test: Inhibition of ECTO-NOX in HUVEC assessed as reduction of WST-1 at 10 uM […]; format: cell-based; details: Homo sapiens
Method in brief: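 HUVECs were grown for 24 h after seeding, then treated for 20 h in duplicate with analog (0.5, 1, 5, 10 µM) or DMSO solvent. WST-1 reduction was then measured following the kit protocol, read as optical density at 450 nm.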

[5] = test system: HUVEC; test: Antiangiogenic activity against HUVEC assessed as inhibition of p70S6K1 phosphorylation at T389; format: functional, cell-based; details: Homo sapiens

With `O=[N+]([O-])c1ccc2c(c1)c(/C=C1/C(O)C3CCN1CC3)cn2Cc1ccccc1` (centres undefined) the Activity [1] was “Active”, the Activity [2] was “Active” and the Activity [3] was “Non-toxic”.

With `NC(=O)N/N=C1/C(=C/c2cn(S(=O)(=O)c3ccccc3)c3ccccc23)N2CCC1CC2` the Activity [1] was “Active”, the “ECTO-NOX inhibition (active/not active)” value [4] was “inactive” and the Activity [2] was “Active”.

For `Cc1ccc(S(=O)(=O)n2cc(/C=C3/C(O)C4CCN3CC4)c3ccccc32)cc1` (centres undefined), the “ECTO-NOX inhibition (active/not active)” value [4] was “inactive”.

With `O=C(Nc1ccccc1)OC1/C(=C/c2cn(S(=O)(=O)c3ccccc3)c3ccccc23)N2CCC1CC2` (centres undefined) the Activity [1] was “Active” and the Activity [2] was “Active”.

`OC1/C(=C/c2cn(Cc3ccccc3)c3ccc(Br)cc23)N2CCC1CC2` (centres undefined) was tested, and the Activity [1] was “Active”, the “ECTO-NOX inhibition (active/not active)” value [4] was “inactive” and the Activity [2] was “Active”. For the same molecule, the Activity [3] was “Non-toxic”.

With `OC1/C(=C/c2cn(Cc3cccc(F)c3)c3ccc(Br)cc23)N2CCC1CC2` (centres undefined) the Activity [1] was “Active”, the Activity [2] was “Active” and the Activity [3] was “Non-toxic”.

In the case of `O=S(=O)(c1ccccc1)n1cc(/C=C2/C(=N/O)C3CCN2CC3)c2ccccc21`, the Activity [1] was “Active”, the inhibition [5] was “Active” and the “ECTO-NOX inhibition (active/not active)” value [4] was “Active”. For the same molecule, the Activity [2] was “Active” and the Activity [3] was “Non-toxic”.

`OC1/C(=C/c2cn(Cc3cccc(F)c3)c3ccccc23)N2CCC1CC2` (centres undefined) was tested, and the Activity [1] was “Active”, the “ECTO-NOX inhibition (active/not active)” value [4] was “inactive” and the Activity [2] was “Active”. The Activity [3] was “Non-toxic”.

For `Cc1cccc(Cn2cc(/C=C3/C(O)C4CCN3CC4)c3cc(C)ccc32)c1` (centres undefined), the Activity [1] was “Active”, the “ECTO-NOX inhibition (active/not active)” value [4] was “inactive” and the Activity [2] was “Active”. The Activity [3] was “Non-toxic”.

Reference: ChEMBL document CHEMBL1287763, “Antiangiogenic properties of substituted (Z)-(±)-2-(N-benzylindol-3-ylmethylene)quinuclidin-3-ol/one analogs and their derivatives” (Bioorg Med Chem Lett, 2010)
